Results on five compounds are retold here after ChEMBL document CHEMBL1125745, “Unsaturated and carbocyclic nucleoside analogues: synthesis, antitumor, and antiviral activity” (J Med Chem, 1991).

Assay [1] is described as follows: Cytotoxicity was evaluated against CO9 solid tumor of mouse at 1.5 ug/disk. The assay is classed as functional. Summed up:
(§1)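 Disk zone assay: analogue dilutions on 6.5 mm paper disks were placed on dishes with a 0.8% agar bottom layer and a 0.44% soft-agar top layer of tumor cells (≤1 × 10^5/plate) in Fishers-CMRL-1066 with 12% horse serum. Plates were incubated 6-10 days and the inhibition zone was measured by microscope; 200 zone units = 6 mm.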

The test system of assay [2] is PO3. Description: Cytotoxicity was evaluated against PO3 cell line at 1.5 ug/disk. Type of assay: functional, Mus musculus. A digest of the protocol:
as §1

The species entered for assay [3] is Homo sapiens. Nature of the assay: Cytotoxicity was evaluated against PO1 human solid tumor at 1.5 ug/disk. Type of assay: functional. Summed up: as §1
Assay [4] is filed under the species Homo sapiens. Description: Cytotoxicity was evaluated against H125 human solid tumor at 1.5 ug/disk. The assay is classed as functional. A digest of the protocol:
as §1

Assay [5] is described as follows: Cytotoxicity was evaluated against low malignancy line at 1.5 ug/disk. Type of assay: functional. A digest of the protocol: as §1
Assay [6] has as its system MC-38. Description: Cytotoxicity was evaluated against C38 solid tumor of mouse at 1.5 ug/disk. The assay is classed as functional. A digest of the protocol:
as §1

For assay [7], the species on record is Homo sapiens. Nature of the assay: Cytotoxicity was evaluated against C116 human solid tumor at 1.5 ug/disk. Type of assay: functional. Summed up:
as §1

The test system of assay [8] is L1210. Description: Compounds were evaluated for inhibition of macromolecular synthesis in murine leukemia L1210 cells at 1 hour against DNA. On the set-up: scale not given: the % may be the effect or the level left. The assay is classed as functional, Mus musculus.
Assay [9] has as its system L1210. Description: Compound were evaluated for inhibition of macromolecular synthesis in murine leukemia L1210 cells at 4 hour against DNA. Type of assay: functional, Mus musculus. On the set-up: scale not given: the % may be the effect or the level left.
The test system of assay [10] is L1210. Nature of the assay: Compound were evaluated for inhibition of macromolecular synthesis in murine leukemia L1210 cells at 4 hour against RNA. Also noted: scale not given: the % may be the effect or the level left. Type of assay: functional, Mus musculus.
Assay [11] is filed under the species Homo sapiens. Description: Cytotoxicity was evaluated against PO1 human solid tumor at 500 ug/disk. The assay is classed as functional. A digest of the protocol:
as §1

The subject of assay [12] is L1210. Nature of the assay: Compounds were evaluated for inhibition of macromolecular synthesis in murine leukemia L1210 cells at 1 hour against RNA. The assay is classed as functional, Mus musculus. Also noted: scale not given: the % may be the effect or the level left.
Assay [13] in a line: Cytotoxicity was evaluated against low malignancy line at 500 ug/disk. The assay is classed as functional. Summed up:
as §1

The test system of assay [14] is L1210. Description: Compound were evaluated for inhibition of macromolecular synthesis in murine leukemia L1210 cells at 4 hour against Protein. Type of assay: functional, Mus musculus. On the set-up: scale not given: the % may be the effect or the level left.
The test system of assay [15] is L1210. Nature of the assay: Compound were evaluated for inhibition of macromolecular synthesis in murine leukemia L1210 cells at 1 hour against Protein. On the set-up: scale not given: the % may be the effect or the level left. Type of assay: functional, Mus musculus.
Assay [16] has as its system L1210. Nature of the assay: Inhibitory activity against murine leukemia L1210 cells. Particulars: Mus musculus. Type of assay: functional, cell-based.
The nature of assay [17]: Cytotoxicity was evaluated against CO9 solid tumor of mouse at 500 ug/disk. The assay is classed as functional. Summed up: as §1
In assay [18] the test system is L1210. Nature of the assay: Cytotoxicity was evaluated against L1210 leukemia cell line at 500 ug/disk. The assay is classed as functional, Mus musculus. Summed up:
as §1

Assay [19] is filed under the species Mus musculus. Nature of the assay: Cytotoxicity was evaluated against low malignancy line at 1000 ug/disk. Type of assay: functional. A digest of the protocol: as §1
The subject of assay [20] is L1210. Description: Compound was evaluated for inhibition of macromolecular synthesis in murine leukemia L1210 cells at 4 hour against RNA. Type of assay: functional, Mus musculus. Also noted: scale not given: the % may be the effect or the level left.
The test system of assay [21] is L1210. Description: Compound was evaluated for inhibition of macromolecular synthesis in murine leukemia L1210 cells at 4 hour against DNA. The assay is classed as functional, Mus musculus. Also noted: scale not given: the % may be the effect or the level left.
Assay [22] is filed under the species Homo sapiens. Description: Cytotoxicity was evaluated against C116 human solid tumor at 1000 ug/disk. Type of assay: functional. A digest of the protocol:
as §1

Assay [23] relates to L1210. Nature of the assay: Compound was evaluated for inhibition of macromolecular synthesis in murine leukemia L1210 cells at 4 hour against Protein. Type of assay: functional, Mus musculus. On the set-up: scale not given: the % may be the effect or the level left.
The test system of assay [24] is L1210. Description: Cytotoxicity was evaluated against L1210 leukemia cell line at 1000 ug/disk. The assay is classed as functional, Mus musculus. A digest of the protocol: as §1
The subject of assay [25] is MC-38. Nature of the assay: Cytotoxicity was evaluated against C38 solid tumor of mouse at 1000 ug/disk. Type of assay: functional. A digest of the protocol:
as §1

In assay [26] the test system is PO3. Nature of the assay: Cytotoxicity was evaluated against PO3 cell line at 250 ug/disk. The assay is classed as functional, Mus musculus. Summed up:
as §1

Assay [27] concerns L1210. Description: Compound was evaluated for inhibition of macromolecular synthesis in murine leukemia L1210 cells at 1 hour against DNA. The assay is classed as functional, Mus musculus. Also noted: scale not given: the % may be the effect or the level left.
Assay [28] is filed under the species Homo sapiens. Nature of the assay: Cytotoxicity was evaluated against C116 human solid tumor at 250 ug/disk. Type of assay: functional. Summed up: as §1
Assay [29] concerns L1210. Description: Cytotoxicity was evaluated against L1210 leukemia cell line at 250 ug/disk. Type of assay: functional, Mus musculus. Summed up: as §1
The species named for assay [30] is Homo sapiens. Nature of the assay: Cytotoxicity was evaluated against PO1 human solid tumor at 250 ug/disk. Type of assay: functional. Summed up: as §1
The test system of assay [31] is L1210. Description: Compound was evaluated for inhibition of macromolecular synthesis in murine leukemia L1210 cells at 1 hour against RNA. Type of assay: functional, Mus musculus. On the set-up: scale not given: the % may be the effect or the level left.
For assay [32], the system named is L1210. Nature of the assay: Compound was evaluated for inhibition of macromolecular synthesis in murine leukemia L1210 cells at 1 hour against Protein. Type of assay: functional, Mus musculus. Also noted: scale not given: the % may be the effect or the level left.
A short description of assay [33]: Cytotoxicity was evaluated against low malignancy line at 250 ug/disk. The assay is classed as functional. A digest of the protocol:
as §1

For assay [34], the species on record is Mus musculus. Description: Selectivity index which is the ratio of IC50 to EC50 of R-MuLV. The assay is classed as functional.
Assay [35] in a line: Inhibition of incorporation of labeled precursor into macromolecules of noninfected SC-1 cells with the compound at a concentration 300 uM determined against thymidine. The assay is classed as functional. Summed up:
(§2)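 SC-1 cells seeded in 24-well trays at 1 × 10^4 cells/mL, incubated overnight at 37 °C, then exposed to analogue for 72 h at 37 °C. Labeled thymidine (2.5 µCi), [3H-5,6]uridine or [3H-4,5]leucine was added. After 4 h, cells were washed with cold PBS, lysed in 1% SDS/0.01 M EDTA/0.01 M Tris pH 7.7, and lysates were dried on GF/B filters. Result given as % of untreated incorporation.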

Assay [36] is filed under the species Mus musculus. Nature of the assay: Cytotoxicity was evaluated. The assay is classed as functional. Summed up: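 SC-1 cells (1 × 10^4 cells/mL) were seeded, incubated overnight at 37 °C, refed with EMEM-10 and given diluted analogue in triplicate for 72 h at 37 °C. Cells were trypsinized and counted in a Coulter counter. The mean of three wells gave percent of control count, and IC50 was calculated by linear regression.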

Assay [37] in a line: Inhibition of incorporation of labeled precursor into macromolecules of noninfected SC-1 cells with the compound at a concentration 300 uM determined against leucine. Type of assay: functional. Summed up: as §2
A short description of assay [38]: Inhibition of incorporation of labeled precursor into macromolecules of noninfected SC-1 cells with the compound at a concentration 100 uM determined against leucine. Type of assay: functional. A digest of the protocol: (§3)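 Noninfected SC-1 cells were incubated with analogue as in the cytotoxicity setup, and [3H]thymidine, [3H]uridine or [3H]leucine was added. After 4 h, wells were washed with ice-cold PBS and cells were lysed in 1% SDS, 0.01 M EDTA, 0.01 M Tris pH 7.7. Lysates were dried on glass-fiber filters, and label is expressed as percent of incorporation in untreated cells.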

Assay [39] is filed under the species Mus musculus. Description: Concentration that reduces Rauscher murine leukemia virus titer by 50%. The assay is classed as functional, organism-based. A digest of the protocol:
(§4)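 SC-1 cells (1 × 10^4/well) were pretreated with polybrene, infected 2 h at 37 °C with F-MuLV or R-MuLV in EMEM-5 with 8 µg/mL polybrene, washed, and refed with analogue for 72 h. They were then UV-irradiated and overlaid with XC cells (2 × 10^5) for 48 h, fixed and stained with crystal violet. Multinucleated cells were counted and EC50 was taken by linear regression versus untreated cultures.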

The species entered for assay [40] is Mus musculus. Nature of the assay: Concentration that reduces Friend murine leukemia virus titer by 50%. Type of assay: functional, organism-based. A digest of the protocol: as §4
Assay [41] is described as follows: Inhibition of incorporation of labeled precursor into macromolecules of noninfected SC-1 cells with the compound at a concentration 300 uM determined against uridine. The assay is classed as functional. Summed up: as §2
A short description of assay [42]: Inhibition of incorporation of labeled precursor into macromolecules of noninfected SC-1 cells with the compound at a concentration 100 uM determined against thymidine. Type of assay: functional. A digest of the protocol: as §3
A short description of assay [43]: Inhibition of incorporation of labeled precursor into macromolecules of noninfected SC-1 cells with the compound at a concentration 100 uM determined against uridine. Type of assay: functional. Summed up: as §3
Assay [44] in a line: Selectivity index is the ratio of IC50 to EC50 of F-MuLV. Type of assay: functional.

Consider `Nc1ncnc2c1ncn2[C@@H]1C=C(CO)[C@@H](O)[C@H]1O` [NEOPLANOCIN A], for which the Cytotoxicity in assay [1] is recorded as 40; in assay [2] it was 80; in assay [3], 0; in assay [4] it was 400; in [5] it was 100; in [6] it was 0. In assay [7], the Cytotoxicity came out at 340.

What is called IC50 is the midpoint of a concentration-inhibition curve. For the compound `Nc1ccn(C/C=C\CCl)c(=O)n1`, the Control in assay [8] is 80%; in [9], 67%; in [10], 100%; in assay [12], 100%; in [14], 100%; in assay [15] it was 100%. The Cytotoxicity came to 640 in [11], 450 in assay [13], 410 in assay [17] and 640 in assay [18]. For the same compound, it took 10 µM to reach half-maximal inhibition in assay [16] (IC50).

With `Cc1cn(C2C=CCO2)c(=O)[nH]c1=O` (centres undefined), the Cytotoxicity in assay [19] came out at 500; in assay [22], 260; in assay [24] it was 410; in assay [25], 430. The Control in assay [20] is 50%; in assay [21] it was 10%; in assay [23], 90%. This compound displayed an IC50 in assay [16] of 50 µM.

Regarding `Nc1ccn(C2C=CCO2)c(=O)n1` (centres undefined), the Cytotoxicity in assay [26] is on record as 500; in [28], 450; in assay [29], 500; in assay [30] it was 600; in assay [33] it was 400. Moreover, the Control in assay [27] was determined as 85%; in assay [20], 85%; in assay [21], 55%; in [31], 100%; in assay [23] it was 50%; in assay [32] it was 100%. The 50% inhibitory concentration (IC50) in assay [16] stood at 28 µM.

As a reminder, the EC50 is the concentration at which the effect is half-maximal. As to `Nc1ncnc2c1ncn2C1C(O)C(O)C(CO)C1O` (centres undefined), the values for the SI in assay [34] and in [44] were 9.1 and 3.4, respectively. For the same compound, the Precursor inhibition in assay [35] is on record as 110%; in assay [37], 53%; in assay [38], 99%; in assay [41], 29%; in assay [42], 115%; in assay [43] it was 56%. Moreover, the IC50 in assay [36] amounted to 281 µM. The EC50 in assay [39] worked out at 25 µM; in assay [40], 67.3 µM.
